Laboratory results reported in ChEMBL document CHEMBL1641417, “Cytotoxicity and topoisomerase I/II inhibition of glycosylated 2-phenyl-indoles, 2-phenyl-benzo[b]thiophenes and 2-phenyl-benzo[b]furans” (Bioorg Med Chem, 2011).
Active and inactive are the calls of the source. The rule behind the calls is not given here.

Assays:
[1] = Cytotoxicity against human CRL7761 cells after 3 days by MTS assay; type: cell-based; conditions: 72 h
Method in brief: (§1)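 Non-tumour cells were CRL-7761 human skin, Vero monkey kidney (DMEM high glucose, 5% FBS, 10 mM HEPES) and NIH/3T3 mouse (DMEM, 10% calf serum). Cells were seeded, left 24 h, then switched to serum-free DMEM-F12 with albumin, transferrin and insulin, with or without compound. Exposure was 3 days at 37 °C.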

[2] = target: DNA topoisomerase 2-alpha (Homo sapiens) (UniProt P11388); test: Induction of poisoning activity in human recombinant DNA topoisomerase 2alpha assessed as enhancement of in relaxation of supercoiled plasmid substrate DNA at 100 uM after 30 mins by agarose gel electrophoresis
Method in brief: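 For topo IIα cleavage, 0.25 µg supercoiled pRYG was incubated with 4 units of human topoisomerase IIα (p170) in Tris buffer with 2 mM ATP and 10 mM MgCl2 for 30 min at 37 °C. Workup was SDS stop, proteinase K, extraction and agarose electrophoresis. Poisoning was judged by appearance of a linear DNA band.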

[3] = target: T1, DNA topoisomerase 1 (Homo sapiens) (UniProt P11387); test: Inhibition of human recombinant DNA topoisomerase 1-mediated DNA cleavage assessed as decrease in relaxation of supercoiled plasmid substrate DNA at 100 uM after 30 mins by agarose gel electrophoresis
T1 sequence (whole entry): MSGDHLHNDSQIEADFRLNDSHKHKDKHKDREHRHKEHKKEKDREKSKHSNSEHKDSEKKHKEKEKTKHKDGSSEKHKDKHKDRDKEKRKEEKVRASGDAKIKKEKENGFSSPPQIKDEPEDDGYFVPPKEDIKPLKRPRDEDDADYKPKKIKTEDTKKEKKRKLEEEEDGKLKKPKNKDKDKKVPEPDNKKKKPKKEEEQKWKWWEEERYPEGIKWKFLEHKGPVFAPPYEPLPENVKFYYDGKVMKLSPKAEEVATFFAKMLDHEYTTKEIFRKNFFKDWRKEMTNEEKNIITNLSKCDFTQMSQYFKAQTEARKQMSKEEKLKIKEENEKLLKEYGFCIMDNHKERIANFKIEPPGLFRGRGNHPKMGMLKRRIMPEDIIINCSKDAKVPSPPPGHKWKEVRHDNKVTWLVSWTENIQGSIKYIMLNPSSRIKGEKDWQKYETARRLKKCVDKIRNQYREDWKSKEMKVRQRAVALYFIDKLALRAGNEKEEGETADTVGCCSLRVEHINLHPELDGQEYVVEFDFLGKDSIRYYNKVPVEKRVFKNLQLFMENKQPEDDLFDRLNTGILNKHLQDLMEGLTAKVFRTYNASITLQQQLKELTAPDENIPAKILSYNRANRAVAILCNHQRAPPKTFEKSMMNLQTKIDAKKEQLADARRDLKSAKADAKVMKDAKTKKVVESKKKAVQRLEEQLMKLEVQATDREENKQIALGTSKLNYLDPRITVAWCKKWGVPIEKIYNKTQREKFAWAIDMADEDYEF

[4] = target: DNA topoisomerase 2-alpha (Homo sapiens) (UniProt P11388); test: Inhibition of human recombinant DNA topoisomerase 2alpha-mediated DNA cleavage assessed as decrease in relaxation of supercoiled plasmid substrate DNA at 20 uM after 30 mins by agarose gel electrophoresis
HT-29 [5] = test: Cytotoxicity against human HT-29 cells at 25 uM after 72 hrs by MTS assay
[6] = target: DNA topoisomerase 2-alpha (Homo sapiens) (UniProt P11388); test: Inhibition of human recombinant DNA topoisomerase 2alpha-mediated DNA cleavage assessed as decrease in relaxation of supercoiled plasmid substrate DNA at 40 uM after 30 mins by agarose gel electrophoresis
HepG2 [7] = test: Cytotoxicity against human HepG2 cells assessed as cell viability at 25 uM after 24 hrs by MTS assay; type: functional; conditions: HepG2, 24 h, read-out: Activity
[8] = target: T1, DNA topoisomerase 1 (Homo sapiens); test: Induction of poisoning activity in human recombinant DNA topoisomerase 1 assessed as enhancement of in relaxation of supercoiled plasmid substrate DNA at 75 to 100 uM after 30 mins by agarose gel electrophoresis
Method in brief: (§2)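 In the topo I cleavage (poison) assay, the relaxation format was used with 6 units of enzyme for 30 min at 37 °C. Reactions were stopped with SDS, digested with proteinase K and CIA-extracted. DNA was run on 1% agarose with and without ethidium bromide. Poisoning was scored by the presence of the nicked open-circular band, referenced to camptothecin.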

HT-29 [9] = test: Cytotoxicity against human HT-29 cells assessed as cell viability at 25 uM after 72 hrs by MTS assay; conditions: HT-29, 72 h
Vero = test: Cytotoxicity against african green monkey Vero cells after 3 days by MTS assay; type: cell-based; conditions: Chlorocebus sabaeus, 72 h; method in brief: as §1
HepG2 [10] = test: Cytotoxicity against human HepG2 cells at 25 uM after 72 hrs by MTS assay
HepG2 [11] = test: Cytotoxicity against human HepG2 cells after 72 hrs by MTS assay; conditions: HepG2, 72 h
[12] = target: T1, DNA topoisomerase 1 (Homo sapiens); test: Induction of poisoning activity in human recombinant DNA topoisomerase 1 assessed as enhancement of in relaxation of supercoiled plasmid substrate DNA at 100 uM after 30 mins by agarose gel electrophoresis; method in brief: as §2
[13] = target: T1, DNA topoisomerase 1 (Homo sapiens); test: Induction of poisoning activity in human recombinant DNA topoisomerase 1 assessed as enhancement of in relaxation of supercoiled plasmid substrate DNA at 25 to 50 uM after 30 mins by agarose gel electrophoresis; method in brief: as §2
[14] = target: T1, DNA topoisomerase 1 (Homo sapiens); test: Inhibition of human recombinant DNA topoisomerase 1-mediated DNA cleavage assessed as decrease in relaxation of supercoiled plasmid substrate DNA at 40 uM after 30 mins by agarose gel electrophoresis
MCF7 [15] = test: Cytotoxicity against human MCF7 cells assessed as cell viability at 25 uM after 72 hrs by MTS assay; conditions: MCF7, 72 h
MCF7 [16] = test: Cytotoxicity against human MCF7 cells after 72 hrs by MTS assay; conditions: MCF7, 72 h
MCF7 [17] = test: Cytotoxicity against human MCF7 cells at 25 uM after 72 hrs by MTS assay
[18] = Cytotoxicity against mouse NIH/3T3 cells after 3 days by MTS assay; type: cell-based; conditions: NIH3T3, 72 h; method in brief: as §1
[19] = target: DNA topoisomerase 2-alpha (Homo sapiens) (UniProt P11388); test: Inhibition of human recombinant DNA topoisomerase 2alpha-mediated DNA cleavage assessed as decrease in relaxation of supercoiled plasmid substrate DNA at 100 uM after 30 mins by agarose gel electrophoresis
HT-29 [20] = test: Cytotoxicity against human HT-29 cells after 72 hrs by MTS assay; conditions: HT-29, 72 h
Nucleic Acid = test: Binding affinity to DNA by ethidium bromide staining-based FID assay; set-up: concentration or dose not given beside the values
[21] = target: T1, DNA topoisomerase 1 (Homo sapiens); test: Inhibition of human recombinant DNA topoisomerase 1-mediated DNA cleavage assessed as decrease in relaxation of supercoiled plasmid substrate DNA at 5 uM after 30 mins by agarose gel electrophoresis
HepG2 [22] = test: Cytotoxicity against human HepG2 cells assessed as cell viability at 16 uM after 72 hrs by MTS assay; conditions: HepG2, 72 h, read-out: Activity
HT-29 [23] = test: Cytotoxicity against human HT-29 cells assessed as cell viability at 20 uM after 24 hrs by MTS assay; type: functional; conditions: HT-29, 24 h, read-out: Activity
MCF7 [24] = test: Cytotoxicity against human MCF7 cells assessed as cell viability at 20 uM after 72 hrs by MTS assay; conditions: MCF7, 72 h, read-out: Activity
HepG2 [25] = test: Cytotoxicity against human HepG2 cells assessed as cell viability at 100 uM after 72 hrs by MTS assay; conditions: HepG2, 72 h
HT-29 [26] = test: Cytotoxicity against human HT-29 cells assessed as cell viability at 100 uM after 72 hrs by MTS assay; conditions: HT-29, 72 h
MCF7 [27] = test: Cytotoxicity against human MCF7 cells assessed as cell viability at 100 uM after 72 hrs by MTS assay; conditions: MCF7, 72 h
HepG2 [28] = test: Cytotoxicity against human HepG2 cells assessed as cell viability at 25 uM after 72 hrs by MTS assay; conditions: HepG2, 72 h

Sequence of DNA topoisomerase 2-alpha (Homo sapiens) (P11388 whole entry): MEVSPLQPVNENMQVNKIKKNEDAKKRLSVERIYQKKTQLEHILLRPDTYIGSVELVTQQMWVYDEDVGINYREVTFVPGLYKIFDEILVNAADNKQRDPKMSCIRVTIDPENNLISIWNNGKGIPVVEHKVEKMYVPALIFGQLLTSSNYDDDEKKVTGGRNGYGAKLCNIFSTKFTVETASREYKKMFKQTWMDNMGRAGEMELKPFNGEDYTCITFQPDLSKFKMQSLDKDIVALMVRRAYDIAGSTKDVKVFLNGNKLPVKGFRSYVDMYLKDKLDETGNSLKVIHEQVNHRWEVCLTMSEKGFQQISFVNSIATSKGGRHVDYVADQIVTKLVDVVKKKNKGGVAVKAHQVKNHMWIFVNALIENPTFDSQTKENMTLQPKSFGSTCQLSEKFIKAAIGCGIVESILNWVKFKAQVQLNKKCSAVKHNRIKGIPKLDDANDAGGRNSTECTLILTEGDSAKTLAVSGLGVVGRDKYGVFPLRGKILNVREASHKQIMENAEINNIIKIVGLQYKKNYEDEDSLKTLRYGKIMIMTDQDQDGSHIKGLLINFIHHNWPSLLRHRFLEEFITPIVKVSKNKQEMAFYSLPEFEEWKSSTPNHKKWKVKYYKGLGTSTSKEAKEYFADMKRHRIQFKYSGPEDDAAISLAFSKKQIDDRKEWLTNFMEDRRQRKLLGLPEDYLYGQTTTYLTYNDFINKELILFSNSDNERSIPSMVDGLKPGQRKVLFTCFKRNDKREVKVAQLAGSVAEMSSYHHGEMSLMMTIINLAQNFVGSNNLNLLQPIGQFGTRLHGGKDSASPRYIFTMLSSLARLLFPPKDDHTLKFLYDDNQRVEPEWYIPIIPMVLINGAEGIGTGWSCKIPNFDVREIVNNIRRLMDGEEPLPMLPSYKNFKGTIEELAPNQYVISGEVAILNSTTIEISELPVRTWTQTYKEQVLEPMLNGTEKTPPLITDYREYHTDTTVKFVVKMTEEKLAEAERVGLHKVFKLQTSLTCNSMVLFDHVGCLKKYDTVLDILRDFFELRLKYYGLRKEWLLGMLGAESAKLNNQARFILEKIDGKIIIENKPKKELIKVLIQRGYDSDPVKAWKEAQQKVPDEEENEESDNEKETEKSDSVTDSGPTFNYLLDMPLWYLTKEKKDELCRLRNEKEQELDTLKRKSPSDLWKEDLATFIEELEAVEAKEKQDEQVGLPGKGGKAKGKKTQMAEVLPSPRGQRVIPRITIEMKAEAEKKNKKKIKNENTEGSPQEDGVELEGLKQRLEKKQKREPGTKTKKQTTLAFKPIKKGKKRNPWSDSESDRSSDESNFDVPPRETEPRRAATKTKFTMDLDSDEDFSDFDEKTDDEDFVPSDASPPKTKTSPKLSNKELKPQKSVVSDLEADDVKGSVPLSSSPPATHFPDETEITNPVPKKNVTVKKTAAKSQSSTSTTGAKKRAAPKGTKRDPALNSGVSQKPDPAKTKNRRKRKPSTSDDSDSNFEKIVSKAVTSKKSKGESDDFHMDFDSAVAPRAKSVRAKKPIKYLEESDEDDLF

SMILES	IC50 [1] [µM]	Activity [2]	inhibition [3] [%]	inhibition [4]	Activity (HT-29 [5]) [%]	inhibition [6]	viability at 25 µM (HepG2 [7]) [%]	viability at 25 µM (HT-29 [9]) [%]	IC50 (Vero) [µM]	Activity (HepG2 [10]) [%]	IC50 (HepG2 [11]) [µM]	Activity [12]	inhibition [14]	viability at 25 µM (MCF7 [15]) [%]	IC50 (MCF7 [16]) [µM]	Activity (MCF7 [17]) [%]	IC50 [18] [µM]	inhibition [19] [%]	IC50 (HT-29 [20]) [µM]	Activity (Nucleic Acid) [%]	also measured
Cc1ccc(S(=O)(=O)n2c(-c3ccccc3)c(C#CCO[C@H]3C[C@H](N)[C@H](O)[C@H](C)O3)c3ccccc32)cc1	16.5	inactive	80.1	inactive	100	Active	< 1	< 1	10.2	100	5.9	inactive	inactive	< 1	4.8	100	5	101	6.3	47.9	Activity [8]: inactive; Activity [13]: inactive
Cc1ccc(S(=O)(=O)n2c(-c3ccccc3)c(C#CCO[C@H]3C[C@H](N)[C@@H](O)[C@H](C)O3)c3ccccc32)cc1	24.3	inactive	92.8	inactive	100	Active	< 1	< 1	11.6	100	7.7	inactive	inactive	< 1	4.7	100	5.8	103	7.3	49.7	–
CC[C@@]1(O)C(=O)OCc2c1cc1n(c2=O)Cc2cc3ccccc3nc2-1	–	inactive	–	–	–	–	–	–	–	–	–	inactive	–	–	–	–	–	–	–	–	–
COc1cccc2c1C(=O)c1c(O)c3c(c(O)c1C2=O)C[C@@](O)(C(=O)CO)C[C@@H]3O[C@H]1C[C@H](N)[C@H](O)[C@H](C)O1 [DOXORUBICIN]	> 25	inactive	–	inactive	–	–	8	43	10.4	–	1	–	–	–	16.8	–	3.5	–	0.6	–	inhibition [21]: Active; viability at 16 µM (HepG2 [22]): 8%; viability at 20 µM (HT-29 [23]): 43%; viability at 20 µM (MCF7 [24]): 47%
C[C@@H]1O[C@@H](OCC#Cc2c(-c3ccccc3)oc3ccccc23)C[C@H](N)[C@@H]1O	16.7	inactive	77.8	inactive	100	–	< 1	< 1	5.7	100	3.2	inactive	inactive	< 1	6.6	100	4.8	6.5	5.2	62	–
Cc1ccc(S(=O)(=O)n2c(-c3ccccc3)c(C#CCO[C@H]3CC[C@H](N)[C@H](C)O3)c3ccccc32)cc1	17.5	inactive	43.2	inactive	100	Active	< 1	< 1	10.1	100	9.5	inactive	–	< 1	5.1	100	4.9	86.2	5.4	38.6	–
Ic1c(-c2ccccc2)sc2ccccc12	–	inactive	–	–	–	–	–	–	–	–	–	inactive	–	–	–	–	–	–	–	–	viability at 100 µM (HepG2 [25]): 87%; viability at 100 µM (HT-29 [26]): 89%; viability at 100 µM (MCF7 [27]): 111%
COc1cccc2c1C(=O)c1c(O)c3c(c(O)c1C2=O)C[C@@](O)(C(C)=O)C[C@@H]3O[C@H]1C[C@H](N)[C@H](O)[C@H](C)O1 [DAUNORUBICIN]	10.5	–	–	inactive	–	–	–	11	2.5	–	0.7	–	–	–	5.5	–	1.8	–	0.4	–	inhibition [21]: Active; viability at 16 µM (HepG2 [22]): 2%; viability at 20 µM (HT-29 [23]): 11%; viability at 20 µM (MCF7 [24]): 2%; viability at 25 µM (HepG2 [28]): 2%
